# How the values were obtained:
# [1] = tested on: Trypanosoma brucei brucei; test: Antitrypanosomal activity against Trypanosoma brucei brucei AnTat 1.9 trypomastigotes assessed as reduction in parasite viability incubated for 69 hrs by Alamar Blue dye based assay; type: functional, organism-based; conditions: AnTat 1.9, 69 h
# Summary of the method: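 Bloodstream AnTat 1.9 parasites grown at 37°C, 5% CO₂ in MEM with Earle's salts (Baltz-type) plus 0.5 mM mercaptoethanol, 1.5 mM L-cysteine, 0.05 mM bathocuproine sulfate and 20% heat-inactivated horse serum. EC50 from nonlinear regression, three independent experiments in duplicate.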
# HepG2 = test: (§1) Cytotoxicity against human HepG2 cells assessed as reduction in cell viability incubated for 72 hrs by MTT assay; type: cell-based; conditions: hepg2, 72 h
# Leishmania infantum = test: Antileishmanial activity against Leishmania infantum MHOM/MA/67/ITMAP-263 axenic amastigotes expressing luciferase plasmid assessed as reduction in parasite viability incubated for 48 hrs by Steady Glow reagent based luminescence assay; type: functional, organism-based; conditions: MHOM/MA/67/ITMAP-263, 48 h
# [2] = Electrochemical behavior of the compound assessed as redox potential corrected toward normal hydrogen electrode by cyclic voltammetry
# [3] = Selectivity index, ratio of CC50 for human HepG2 cells to EC50 for Trypanosoma brucei brucei trypomastigotes AnTat 1.9; type: toxicity; conditions: read-out: Ratio CC50/EC50
# [4] = Permeability of the compound in pH 7.4 Prisma HT buffer at 100 uM incubated for 4 hrs by PAMPA-BBB assay method; type: ADME; conditions: read-out: permeability
# [5] = Microsomal stability in CD-1 mouse liver microsomes in presence of NADP measured up to 40 mins by LC-MS analysis; type: ADME, Microsome
# Summary of the method: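 Compound incubated in duplicate with female CD-1 mouse microsomes at 37°C in 50 mM phosphate pH 7.4. Cofactors: 5 mM MgCl₂, 1 mM NADP, 0.4 U/mL G6PDH and 5 mM glucose-6-phosphate. […] Propranolol reference.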
# Leishmania donovani [6] = test: Antileishmanial activity against wild type Leishmania donovani BOB (MHOM/SD/62/1S-CL2D) promastigotes assessed as inhibition of parasite growth incubated for 72 hrs by resazurin dye based assay; type: functional, organism-based
# Summary of the method: (§2)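 LdBOB promastigotes grown at 26 °C in modified M199; NTR1- or NTR2-overexpressing lines kept under nourseothricin (100 µg/mL). Triplicate cultures seeded at 5×10^4 parasites/mL with drug for 72 h; 50 µM resazurin added, fluorescence (ex 528/em 590 nm) read after a further 4 h.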
# Leishmania donovani [7] = test: Selectivity index, ratio of EC50 for wild type Leishmania donovani BOB (MHOM/SD/62/1S-CL2D) promastigotes to EC50 for Leishmania donovani BOB (MHOM/SD/62/1S-CL2D) promastigotes overexpressing NTR1; type: functional
# [8] = tested on: Trypanosoma brucei brucei; test: Selectivity index, ratio of EC50 for bloodstream form of wild type Trypanosoma brucei brucei S427 trypomastigotes to EC50 for blood stream form of Trypanosoma brucei brucei S427 trypomastigotes overexpressing NTR; type: functional
# [9] = tested on: Trypanosoma brucei brucei; test: Antitrypanosomal activity against blood stream form of Trypanosoma brucei brucei S427 trypomastigotes overexpressing NTR assessed as inhibition of parasite growth; type: functional, organism-based
# Leishmania donovani [10] = test: Antileishmanial activity against Leishmania donovani BOB (MHOM/SD/62/1S-CL2D) promastigotes overexpressing NTR1 assessed as inhibition of parasite growth incubated for 72 hrs by resazurin dye based assay; type: functional, organism-based; summary of the method: as §2
# [11] = tested on: Trypanosoma brucei brucei; test: Antitrypanosomal activity against bloodstream form of wild type Trypanosoma brucei brucei S427 trypomastigotes assessed as inhibition of parasite growth; type: functional, organism-based
# Leishmania donovani [12] = test: Antileishmanial activity against Leishmania donovani BOB (MHOM/SD/62/1S-CL2D) promastigotes overexpressing NTR2 assessed as inhibition of parasite growth incubated for 72 hrs by resazurin dye based assay; type: functional, organism-based; summary of the method: as §2
# Plasma proteins = test: Plasma protein binding incubated for 4 hrs by LCMS analysis
# [13] = as §1; type: cell-based; conditions: HepG2 cells
# [14] = Half life in NMRI mouse at 25 mg/Kg, ig measured up to 24 hrs by LCMS analysis; type: ADME; conditions: in vivo, po
# Trypanosoma cruzi = test: Antitrypanosomal activity against Trypanosoma cruzi CL Brener amastigotes infected in African green monkey Vero cells assessed as reduction in parasite growth incubated for 120 hrs at 24 hrs post-infection and measured on day 6 post-infection by hemocytometer based light microscopy; type: functional, organism-based
# Summary of the method: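 Compounds, 2–4-fold serial dilutions over 0,1–25 µM final, applied for 120 h at 37°C. On day 6, released trypomastigotes pooled, centrifuged and counted by haemocytometer. EC50 by nonlinear regression; two experiments, triplicate wells.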
compound,measurement,setting,value
O=c1ccc2cc(C(F)(F)F)ccc2[nH]1,EC50,[1],> 50 µM
same,CC50,HepG2,> 100 µM
same,EC50,Leishmania infantum,> 100 µM
O=c1[nH]c2c([N+](=O)[O-])cc(Br)cc2cc1Br,EC50,[1],0.05 µM
same,CC50,HepG2,16.6 µM
same,EC50,Leishmania infantum,6.5 µM
same,Activity,[2],-0.37 V
same,selectivity ratio,[3],332
C[C@@H]1[C@H](O)[C@@H](C)/C=C/C=C/C=C/C=C/C=C/C=C/C=C/[C@H](O[C@@H]2O[C@H](C)[C@@H](O)[C@H](N)[C@@H]2O)C[C@@H]2O[C@](O)(C[C@@H](O)C[C@@H](O)[C@H](O)CC[C@@H](O)C[C@@H](O)CC(=O)O[C@H]1C)C[C@H](O)[C@H]2C(=O)O [AMPHOTERICIN B],EC50,Leishmania infantum,0.06 µM
O=c1[nH]c2c([N+](=O)[O-])cc(C#CCCCO)cc2cc1Cl,EC50,[1],0.85 µM
same,CC50,HepG2,32.7 µM
same,EC50,Leishmania infantum,10.1 µM
same,selectivity ratio,[3],38
O=c1[nH]c2c([N+](=O)[O-])cccc2cc1Cl,EC50,[1],1.2 µM
same,EC50,Leishmania infantum,16 µM
same,Activity,[2],-0.47 V
same,selectivity ratio,[3],71
O=c1[nH]c2ccc(C(F)(F)F)cc2cc1Br,EC50,[1],> 50 µM
same,CC50,HepG2,> 100 µM
same,EC50,Leishmania infantum,> 100 µM
O=c1[nH]c2c([N+](=O)[O-])cc(C(F)(F)F)cc2cc1Cl,EC50,[1],0.57 µM
same,CC50,HepG2,31.4 µM
same,EC50,Leishmania infantum,9.2 µM
same,selectivity ratio,[3],55
COc1ccc2cc(C(F)(F)F)cc([N+](=O)[O-])c2n1,EC50,[1],20.9 µM
same,CC50,HepG2,> 100 µM
same,EC50,Leishmania infantum,> 100 µM
same,Activity,[2],-0.75 V
same,selectivity ratio,[3],> 5
O=c1[nH]c2c([N+](=O)[O-])cc(C(F)(F)F)cc2cc1Br,"Papp at 4 h, 100 µM",[4],45 ×10⁻⁶ cm/s
same,t1/2,[5],> 40 min
same,EC50,Leishmania donovani [6],4.1 µM
same,EC50,[1],0.2 µM
same,Ratio EC50,Leishmania donovani [7],3.5
same,Ratio EC50,[8],7
same,EC50,[9],0.9 µM
same,EC50,Leishmania donovani [10],1.2 µM
same,CC50,HepG2,41.3 µM
same,EC50,Leishmania infantum,3.9 µM
same,EC50,[11],6.7 µM
same,Activity,[2],-0.36 V
same,EC50,Leishmania donovani [12],4.9 µM
same,Activity,Plasma proteins,99.4%
same,selectivity ratio,[3],206
O=c1ccc2cc(Br)cc([N+](=O)[O-])c2[nH]1,EC50,[1],0.07 µM
same,CC50,HepG2,27.9 µM
same,EC50,Leishmania infantum,11.6 µM
same,Activity,[2],-0.4 V
same,selectivity ratio,[3],399
CCCCCCCCCCCCCCCCOP(=O)([O-])OCC[N+](C)(C)C [MILTEFOSINE],EC50,Leishmania infantum,0.8 µM
O=C(O)c1ccc(-c2cc3cc(Br)cc([N+](=O)[O-])c3[nH]c2=O)cc1,"Papp at 4 h, 100 µM",[4],1.27 ×10⁻⁶ cm/s
same,t1/2,[5],> 40 min
same,EC50,Leishmania donovani [6],2 µM
same,EC50,[1],0.2 µM
same,Ratio EC50,[8],40
same,EC50,[9],0.1 µM
same,EC50,Leishmania donovani [10],1.3 µM
same,CC50,HepG2,60.4 µM
same,EC50,Leishmania infantum,8 µM
same,EC50,[11],4 µM
same,Activity,[2],-0.4 V
same,EC50,Leishmania donovani [12],2.1 µM
same,selectivity ratio,[3],302
O=c1[nH]c2c([N+](=O)[O-])cc(Cl)cc2cc1Cl,EC50,[1],0.1 µM
same,CC50,HepG2,24.3 µM
same,EC50,Leishmania infantum,6.2 µM
same,Activity,[2],-0.37 V
same,selectivity ratio,[3],243
O=C(O)c1ccc(-c2cc3cccc([N+](=O)[O-])c3[nH]c2=O)cc1,EC50,[1],1.5 µM
same,EC50,[9],4.2 µM
same,CC50 at 72 h,[13],120 µM
same,EC50,Leishmania infantum,> 100 µM
same,EC50,[11],5.4 µM
same,Activity,[2],-0.56 V
same,selectivity ratio,[3],80
CSc1ccc(OCc2ncc([N+](=O)[O-])n2C)cc1 [FEXINIDAZOLE],half-life,[14],48 min
same,EC50,[1],0.4 µM
same,CC50,HepG2,> 200 µM
same,EC50,Leishmania infantum,3.4 µM
same,EC50,Trypanosoma cruzi,3 µM
same,selectivity ratio,[3],> 500
O=c1[nH]c2c([N+](=O)[O-])cc(C#CCO)cc2cc1Cl,EC50,[1],1 µM
same,CC50,HepG2,30.9 µM
same,EC50,Leishmania infantum,8.9 µM
same,selectivity ratio,[3],31
Nc1cc(C(F)(F)F)cc2cc(Br)c(=O)[nH]c12,EC50,[1],8.7 µM
same,CC50,HepG2,> 100 µM
same,EC50,Leishmania infantum,> 100 µM
same,selectivity ratio,[3],> 11
O=c1ccc2cc(C(F)(F)F)cc([N+](=O)[O-])c2[nH]1,EC50,[1],1.7 µM
same,CC50,HepG2,41.3 µM
same,EC50,Leishmania infantum,18.5 µM
same,Activity,[2],-0.39 V
same,selectivity ratio,[3],24
O=c1[nH]c2ccc(C(F)(F)F)cc2cc1Cl,EC50,[1],> 50 µM
same,CC50,HepG2,> 100 µM
same,EC50,Leishmania infantum,> 100 µM
NCCCC(N)(C(=O)O)C(F)F (configuration not stated) [EFLORNITHINE],EC50,[1],13.3 µM
same,CC50,HepG2,> 100 µM
CC1CS(=O)(=O)CCN1/N=C/c1ccc([N+](=O)[O-])o1 (configuration not stated) [NIFURTIMOX],EC50,[9],0.6 µM
same,EC50,[11],1.9 µM
Cc1ccc(C(=O)Nc2ccc(S(=O)(=O)O)c3cc(S(=O)(=O)O)cc(S(=O)(=O)O)c23)cc1NC(=O)c1cccc(NC(=O)Nc2cccc(C(=O)Nc3cc(C(=O)Nc4ccc(S(=O)(=O)O)c5cc(S(=O)(=O)O)cc(S(=O)(=O)O)c45)ccc3C)c2)c1 [SURAMIN],EC50,[1],0.03 µM
same,CC50,HepG2,> 100 µM
same,selectivity ratio,[3],> 3330
O=c1[nH]c2c([N+](=O)[O-])cccc2cc1Br,EC50,Leishmania donovani [6],5.9 µM
same,EC50,[9],3.9 µM
same,EC50,Leishmania donovani [10],0.47 µM
same,EC50,[11],17.7 µM
same,Activity,[2],-0.45 V
same,EC50,Leishmania donovani [12],4.6 µM
same,selectivity ratio,[3],48
O=C(Cn1ccnc1[N+](=O)[O-])NCc1ccccc1 [BENZNIDAZOLE],EC50,Trypanosoma cruzi,0.5 µM

# Source: ChEMBL document CHEMBL4342509, “New 8-Nitroquinolinone Derivative Displaying Submicromolar in Vitro Activities against Both Trypanosoma brucei and cruzi” (ACS Med Chem Lett, 2020)
